Experimental data as given in ChEMBL document CHEMBL5058577, “EUbOPEN Chemogenomics Library 2 (Multiplex)” (2022).

Test system: Fibroblast
Assay: Multiplex assay against human fibroblast
Assay type: toxicity, cell-based
Method in brief: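 With compound added, live cells were imaged on a CQ1 microscope at 37°C and 5% CO2; staining with Hoechst33342, BioTracker Green Microtubule Cytoskeleton Dye, MitoTracker Red and Annexin V Alexa Fluor 680 had been done at seeding. The CellPathfinder machine-learning gating scheme split cells into Hoechst high-intensity objects or normal cells, normal cells into healthy, pyknosed or fragmented nuclei, and pyknosed cells into mitotic or apoptotic. The tubulin, mitochondrial-mass and membrane-permeability phenotypes are per cents of healthy-nucleus cells.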

[1] = 12 h, 1 µM, compound concentration 1 uM, replicate 1
[2] = 12 h, 1 µM, compound concentration 1 uM, replicate 2
[3] = 12 h, 10 µM, compound concentration 10 uM, replicate 1
[4] = 12 h, 10 µM, compound concentration 10 uM, replicate 2
[5] = 24 h, 1 µM, compound concentration 1 uM, replicate 1
[6] = 24 h, 1 µM, compound concentration 1 uM, replicate 2
[7] = 24 h, 10 µM, compound concentration 10 uM, replicate 1
[8] = 24 h, 10 µM, compound concentration 10 uM, replicate 2
[9] = 48 h, 1 µM, compound concentration 1 uM, replicate 1
[10] = 48 h, 1 µM, compound concentration 1 uM, replicate 2
[11] = 48 h, 10 µM, compound concentration 10 uM, replicate 1
[12] = 48 h, 10 µM, compound concentration 10 uM, replicate 2

Cc1ccccc1C(=O)Nc1ccc(C(=O)N2CCCC(N(C)C)c3ccccc32)cc1.Cl (centres undefined)
Population Apoptotic (%) [1]: 52%
Population Fragmented Nuclei (%) [1]: 16%
Population Healthy Nuclei (%) [1]: 71%
Population Hoechst High Intensity Objects (%) [1]: 0%
Population Membrane Permeable-Phenotype (%) [1]: 0%
Population Mitochondria Different-Phenotype (%) [1]: 5%
Population Mitotic Cells (%) [1]: 47%
Population Normal (%) [1]: 100%
Population Pyknosed Nuclei (%) [1]: 12%
Population Tubulin-Different-Phenotype (%) [1]: 31%
Total Cell Count [1]: 167
Population Apoptotic (%) [2]: 36%
Population Fragmented Nuclei (%) [2]: 22%
Population Healthy Nuclei (%) [2]: 55%
Population Hoechst High Intensity Objects (%) [2]: 1%
Population Membrane Permeable-Phenotype (%) [2]: 10%
Population Mitochondria Different-Phenotype (%) [2]: 3%
Population Mitotic Cells (%) [2]: 63%
Population Normal (%) [2]: 98%
Population Pyknosed Nuclei (%) [2]: 21%
Population Tubulin-Different-Phenotype (%) [2]: 45%
Total Cell Count [2]: 155
Population Apoptotic (%) [3]: 58%
Population Fragmented Nuclei (%) [3]: 26%
Population Healthy Nuclei (%) [3]: 50%
Population Hoechst High Intensity Objects (%) [3]: 1%
Population Membrane Permeable-Phenotype (%) [3]: 1%
Population Mitochondria Different-Phenotype (%) [3]: 12%
Population Mitotic Cells (%) [3]: 41%
Population Normal (%) [3]: 98%
Population Pyknosed Nuclei (%) [3]: 22%
Population Tubulin-Different-Phenotype (%) [3]: 70%
Total Cell Count [3]: 108
Population Apoptotic (%) [4]: 45%
Population Fragmented Nuclei (%) [4]: 29%
Population Healthy Nuclei (%) [4]: 47%
Population Hoechst High Intensity Objects (%) [4]: 4%
Population Membrane Permeable-Phenotype (%) [4]: 4%
Population Mitotic Cells (%) [4]: 54%
Population Normal (%) [4]: 95%
Population Pyknosed Nuclei (%) [4]: 23%
Population Tubulin-Different-Phenotype (%) [4]: 61%
Total Cell Count [4]: 109
Population Apoptotic (%) [5]: 38%
Population Fragmented Nuclei (%) [5]: 15%
Population Healthy Nuclei (%) [5]: 76%
Population Hoechst High Intensity Objects (%) [5]: 1%
Population Membrane Permeable-Phenotype (%) [5]: 0%
Population Mitochondria Different-Phenotype (%) [5]: 8%
Population Mitotic Cells (%) [5]: 61%
Population Normal (%) [5]: 98%
Population Pyknosed Nuclei (%) [5]: 8%
Population Tubulin-Different-Phenotype (%) [5]: 30%
Total Cell Count [5]: 160
Population Apoptotic (%) [6]: 43%
Population Fragmented Nuclei (%) [6]: 28%
Population Healthy Nuclei (%) [6]: 49%
Population Hoechst High Intensity Objects (%) [6]: 5%
Population Membrane Permeable-Phenotype (%) [6]: 8%
Population Mitochondria Different-Phenotype (%) [6]: 2%
Population Mitotic Cells (%) [6]: 56%
Population Normal (%) [6]: 94%
Population Pyknosed Nuclei (%) [6]: 21%
Population Tubulin-Different-Phenotype (%) [6]: 50%
Total Cell Count [6]: 157
Population Apoptotic (%) [7]: 58%
Population Fragmented Nuclei (%) [7]: 30%
Population Healthy Nuclei (%) [7]: 58%
Population Hoechst High Intensity Objects (%) [7]: 1%
Population Membrane Permeable-Phenotype (%) [7]: 0%
Population Mitochondria Different-Phenotype (%) [7]: 12%
Population Mitotic Cells (%) [7]: 41%
Population Normal (%) [7]: 98%
Population Pyknosed Nuclei (%) [7]: 11%
Population Tubulin-Different-Phenotype (%) [7]: 68%
Total Cell Count [7]: 111
Population Apoptotic (%) [8]: 57%
Population Fragmented Nuclei (%) [8]: 37%
Population Healthy Nuclei (%) [8]: 42%
Population Hoechst High Intensity Objects (%) [8]: 4%
Population Membrane Permeable-Phenotype (%) [8]: 9%
Population Mitochondria Different-Phenotype (%) [8]: 11%
Population Mitotic Cells (%) [8]: 42%
Population Normal (%) [8]: 95%
Population Pyknosed Nuclei (%) [8]: 20%
Population Tubulin-Different-Phenotype (%) [8]: 72%
Total Cell Count [8]: 107
Population Apoptotic (%) [9]: 33%
Population Fragmented Nuclei (%) [9]: 13%
Population Healthy Nuclei (%) [9]: 79%
Population Hoechst High Intensity Objects (%) [9]: 3%
Population Membrane Permeable-Phenotype (%) [9]: 0%
Population Mitochondria Different-Phenotype (%) [9]: 4%
Population Mitotic Cells (%) [9]: 66%
Population Normal (%) [9]: 96%
Population Pyknosed Nuclei (%) [9]: 7%
Population Tubulin-Different-Phenotype (%) [9]: 28%
Total Cell Count [9]: 158
Population Apoptotic (%) [10]: 53%
Population Fragmented Nuclei (%) [10]: 32%
Population Healthy Nuclei (%) [10]: 50%
Population Membrane Permeable-Phenotype (%) [10]: 8%
Population Mitochondria Different-Phenotype (%) [10]: 5%
Population Mitotic Cells (%) [10]: 46%
Population Pyknosed Nuclei (%) [10]: 17%
Population Tubulin-Different-Phenotype (%) [10]: 54%
Total Cell Count [10]: 155
Population Apoptotic (%) [11]: 91%
Population Fragmented Nuclei (%) [11]: 24%
Population Healthy Nuclei (%) [11]: 60%
Population Hoechst High Intensity Objects (%) [11]: 7%
Population Membrane Permeable-Phenotype (%) [11]: 0%
Population Mitochondria Different-Phenotype (%) [11]: 12%
Population Mitotic Cells (%) [11]: 8%
Population Normal (%) [11]: 92%
Population Pyknosed Nuclei (%) [11]: 14%
Population Tubulin-Different-Phenotype (%) [11]: 51%
Total Cell Count [11]: 88
Population Apoptotic (%) [12]: 73%
Population Fragmented Nuclei (%) [12]: 43%
Population Healthy Nuclei (%) [12]: 43%
Population Hoechst High Intensity Objects (%) [12]: 3%
Population Membrane Permeable-Phenotype (%) [12]: 8%
Population Mitochondria Different-Phenotype (%) [12]: 14%
Population Mitotic Cells (%) [12]: 26%
Population Normal (%) [12]: 96%
Population Pyknosed Nuclei (%) [12]: 13%
Population Tubulin-Different-Phenotype (%) [12]: 70%
Total Cell Count [12]: 113
